pIC50: −log10 of the molar value. Converted amounts (≈) assume the structure as drawn. Bounds are passed on as bounds.

As a reminder, the pIC50 is −log10 of the IC50, conventionally taken in molar units. As usually defined, the MIC is the lowest concentration that inhibits growth of the organism. One may read the inhibition as how much of the control response was suppressed.

Experiment [1] has as its target T1, 1-deoxy-D-xylulose 5-phosphate reductoisomerase, apicoplastic (Plasmodium falciparum (isolate 3D7)) (UniProt Q8IKG4).
T1 sequence (whole entry): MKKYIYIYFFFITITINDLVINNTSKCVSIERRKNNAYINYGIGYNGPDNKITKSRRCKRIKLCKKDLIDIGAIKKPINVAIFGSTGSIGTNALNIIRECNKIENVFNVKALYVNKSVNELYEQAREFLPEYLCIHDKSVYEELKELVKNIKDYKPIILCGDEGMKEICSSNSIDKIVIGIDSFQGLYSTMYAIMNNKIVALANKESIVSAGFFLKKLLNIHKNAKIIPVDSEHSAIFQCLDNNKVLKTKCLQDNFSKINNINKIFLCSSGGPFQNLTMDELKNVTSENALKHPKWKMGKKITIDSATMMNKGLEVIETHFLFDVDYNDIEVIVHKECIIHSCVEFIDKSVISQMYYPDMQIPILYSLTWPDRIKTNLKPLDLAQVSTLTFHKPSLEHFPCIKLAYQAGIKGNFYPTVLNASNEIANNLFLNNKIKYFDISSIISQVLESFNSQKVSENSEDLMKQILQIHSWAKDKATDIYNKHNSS
The experiment in a line: Inhibition of Plasmodium falciparum DXR expressed in Escherichia coli BL21 CodonPlus (DE3)-RIL cells assessed as remaining activity using DOXP as substrate at 100 uM in presence of NADPH by UV-visible spectrophotometry relative to control. The procedure, abridged: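 Recombinant His-tagged PfDXR purified by TALON affinity. Assay at 37 °C in 100 mM Tris pH 7.8, 25 mM MgCl2, 0.86 µM enzyme, 150 µM NADPH; reaction started with 144 µM DOXP. NADPH oxidation followed at 340 nm. Single inhibitor concentration 100 µM, given as percent remaining activity; technical duplicates.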

The next experiment relates to Plasmodium falciparum. Put plainly: Antiplasmodial activity against Plasmodium falciparum 3D7 assessed as reduction in parasite growth by measuring DNA content after 3 days by PicoGreen staining based FLUOstar omega microplate reader analysis. Conditions: 3D7, 72 h. It counts as functional, organism-based. In outline: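 Asynchronous cultures in 2% hematocrit, RPMI-1640 complete medium with 0.5% Albumax, under 5% O2/5% CO2/90% N2 at 37 °C. Diluted to 0.5% parasitemia, inhibitors 1.2 nM to 492.4 µM added at start. Growth read after 3 days as DNA content by PicoGreen fluorescence (485/528 nm). IC50 from 4-parameter nonlinear regression; technical duplicate, biological triplicate.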

For experiment [2], the target named is T2, 1-deoxy-D-xylulose 5-phosphate reductoisomerase (Mycobacterium tuberculosis) (UniProt P9WNS1).
T2 sequence (whole entry): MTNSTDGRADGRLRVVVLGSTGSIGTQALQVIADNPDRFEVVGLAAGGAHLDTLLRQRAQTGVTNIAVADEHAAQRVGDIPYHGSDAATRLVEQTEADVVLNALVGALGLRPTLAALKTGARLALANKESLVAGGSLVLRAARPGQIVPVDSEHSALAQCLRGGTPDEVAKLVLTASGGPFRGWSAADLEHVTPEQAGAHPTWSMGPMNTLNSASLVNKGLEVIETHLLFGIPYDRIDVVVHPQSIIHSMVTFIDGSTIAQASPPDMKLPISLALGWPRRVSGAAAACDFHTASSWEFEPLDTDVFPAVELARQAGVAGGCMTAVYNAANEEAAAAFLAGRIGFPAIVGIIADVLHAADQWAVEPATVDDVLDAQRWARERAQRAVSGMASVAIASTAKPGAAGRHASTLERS
The experiment in a line: Inhibition of Mycobacterium tuberculosis DXR expressed in Escherichia coli BL21 CodonPlus (DE3)-RIL cells assessed as remaining activity using DOXP as substrate at 100 uM in presence of NADPH by UV-visible spectrophotometry relative to control. The procedure, abridged: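 Recombinant MtbDXR (pET101/D-TOPO in E. coli BL21 CodonPlus (DE3)-RIL, IMAC-purified) at 0.89 µM in 100 mM MES pH 6.5, 25 mM MgCl2, 150 µM NADPH, 47 µM DOXP, 37 °C. Inhibitor was tested at a single 100 µM. NADPH oxidation was followed at 340 nm, and percent remaining activity was reported. Technical duplicates.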

In experiment [3] the test system is Mycobacterium tuberculosis. Put plainly: Antibacterial activity against Mycobacterium tuberculosis H37Rv assessed as reduction in bacterial growth incubated for 2 weeks by macroscopic plate reader analysis. It counts as functional. Conditions: 336 h. In outline: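 H37Rv grown in 7H9 broth with 0.08% NaCl, 0.4% glucose, 0.05% casitone and 0.05% tyloxapol, then diluted 1:500. Compounds were made as 20 mg/mL DMSO stocks and run as eleven 2-fold serial dilutions. Plates were held 2 weeks at 37 °C and MIC99 was read macroscopically. Three independent measurements.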

In experiment [4] the target is T3, 1-deoxy-D-xylulose 5-phosphate reductoisomerase, apicoplastic (Plasmodium falciparum (isolate 3D7), UniProt Q8IKG4).
T3 sequence (Q8IKG4 whole entry): T1 sequence (whole entry)
The experiment in a line: Inhibition of Plasmodium falciparum DXR expressed in Escherichia coli BL21 CodonPlus (DE3)-RIL cells using DOXP as substrate in presence of NADPH by UV-visible spectrophotometry.

For experiment [5], the target named is T1, 1-deoxy-D-xylulose 5-phosphate reductoisomerase, apicoplastic (Plasmodium falciparum (isolate 3D7)). Put plainly: Inhibition of Plasmodium falciparum DXR expressed in Escherichia coli BL21 CodonPlus (DE3)-RIL cells using DOXP as substrate at 100 uM in presence of NADPH by UV-visible spectrophotometry relative to control. The procedure, abridged:
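PfDXR single-point test at 100 µM inhibitor. Conditions: 0.86 µM IMAC-purified enzyme, 100 mM Tris pH 7.8, 25 mM MgCl2, 150 µM NADPH, 37 °C. Reaction was started with 144 µM DOXP, and NADPH oxidation was monitored at 340 nm. Percent remaining activity was reported; technical duplicates.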

Take `CC(=O)N(CCC(c1ccc(Cl)c(Cl)c1)P(=O)(O)O)OCc1ccc(Br)cc1` (centres undefined): the Activity in experiment [1] amounted to 53.1%; in experiment [2] it was 72.3%. In the experiment with Plasmodium falciparum, the pIC50 is 4.17. For the same molecule, in experiment [3], the MIC was > 92 µM.
As for `CC(=O)N(CCC(c1ccc(Cl)c(Cl)c1)P(=O)(OCOC(=O)C(C)(C)C)OCOC(=O)C(C)(C)C)OC(C)c1ccc(F)cc1` (centres undefined), in the experiment with Plasmodium falciparum, the pIC50 is 4.67. Further, the MIC in experiment [3] came out at 6.6 µM (≈ 4.57 µg/mL).
Take `CC(=O)N(CCC(c1ccc(Cl)c(Cl)c1)P(=O)(O)O)OCc1ccc(-c2ccccc2)cc1` (centres undefined): the Activity worked out at 27% in experiment [1] and 93.9% in experiment [2]. In addition, the pIC50 with Plasmodium falciparum is 4.06. Moreover, in experiment [3], the MIC came out at 23.1 µM (≈ 11.7 µg/mL).
The corresponding values for `CC(=O)N(CCC(c1ccc(Cl)c(Cl)c1)P(=O)(O)O)OCc1ccccc1` (centres undefined) are 26.7%, 34.2%, 4.50 and > 214 µM.
As for `CC(=O)N(CCC(c1ccc(Cl)c(Cl)c1)P(=O)(OCOC(=O)C(C)(C)C)OCOC(=O)C(C)(C)C)OCc1ccc(C(C)C)cc1` (centres undefined), the pIC50 in the experiment on Plasmodium falciparum is 4.86. Also, the MIC in experiment [3] stood at 17.8 µM (≈ 12.5 µg/mL).
The corresponding values for `CC(=O)N(O)CCC(c1ccc(Cl)c(Cl)c1)P(=O)(OCOC(=O)C(C)(C)C)OCOC(=O)C(C)(C)C` (centres undefined) are 4.89 and 8.1 µM (≈ 4.62 µg/mL).
The corresponding values for `CC(=O)N(CCC(c1ccc(Cl)c(Cl)c1)P(=O)(OCOC(=O)C(C)(C)C)OCOC(=O)C(C)(C)C)OCc1ccc2ccccc2c1` (centres undefined) are 4.86 and 8.8 µM (≈ 6.25 µg/mL).
The corresponding values for `CC(=O)N(CCC(c1ccc(Cl)c(Cl)c1)P(=O)(OCOC(=O)C(C)(C)C)OCOC(=O)C(C)(C)C)OC(C)c1ccc(Cl)cc1` (centres undefined) are 4.52 and 13.3 µM (≈ 9.43 µg/mL).
With `CC(=O)N(CCC(c1ccc(Cl)c(Cl)c1)P(=O)(OCOC(=O)C(C)(C)C)OCOC(=O)C(C)(C)C)OCCCCc1ccccc1` (centres undefined), in the experiment with Plasmodium falciparum, the pIC50 is 4.86. Also, the MIC in experiment [3] came to 17.8 µM (≈ 12.5 µg/mL).
With `CC(=O)N(CCC(c1ccc(Cl)c(Cl)c1)P(=O)(O)O)OCc1ccc2ccccc2c1` (centres undefined), the Activity amounted to 46.6% in experiment [1] and 82.1% in experiment [2]. Also, the pIC50 in the experiment on Plasmodium falciparum was 4.22. The MIC in experiment [3] was found to be 24.2 µM (≈ 11.7 µg/mL).
Consider `CC(=O)N(CCC(c1ccc(Cl)c(Cl)c1)P(=O)(OCOC(=O)C(C)(C)C)OCOC(=O)C(C)(C)C)OCc1ccc(-c2ccc(C(C)C)cc2)cc1` (centres undefined), for which, in the experiment with Plasmodium falciparum, the pIC50 was 4.83. In experiment [3], the MIC is > 128 µM.
The corresponding values for `CC(=O)N(CCC(c1ccc(Cl)c(Cl)c1)P(=O)(OCOC(=O)C(C)(C)C)OCOC(=O)C(C)(C)C)OCc1ccc(Br)cc1` (centres undefined) are 4.46 and 8.5 µM (≈ 6.29 µg/mL).
`CC(=O)N(CCC(c1ccc(Cl)c(Cl)c1)P(=O)(O)O)OC(C)c1ccc(C(F)(F)F)cc1` (centres undefined): the Activity in experiment [1] was found to be 74.7%; in experiment [2] it was 59.6%. Also, the pIC50 in the experiment on Plasmodium falciparum is 4.10. Further, in experiment [3], the MIC is > 91 µM.
With `CC(=O)N(CCC(c1ccc(Cl)c(Cl)c1)P(=O)(OCOC(=O)C(C)(C)C)OCOC(=O)C(C)(C)C)OC(C)c1ccc(C)cc1` (centres undefined), in the experiment with Plasmodium falciparum, the pIC50 was 4.50. Also, the MIC in experiment [3] stood at 18.2 µM (≈ 12.5 µg/mL).
The corresponding values for `CC(=O)N(CCC(c1ccc(Cl)c(Cl)c1)P(=O)(OCOC(=O)C(C)(C)C)OCOC(=O)C(C)(C)C)OCc1ccc(-c2ccccc2)cc1` (centres undefined) are 5.06 and 17 µM (≈ 12.5 µg/mL).
In the case of `CC(=O)N(CCC(c1ccc(Cl)c(Cl)c1)P(=O)(O)O)OC(C)c1ccc(Cl)cc1` (centres undefined), the pIC50 in the experiment on Plasmodium falciparum was 4.16; in experiment [4], 4.69. Also, the Activity in experiment [2] amounted to 66.2%. Besides, in experiment [3], the MIC amounted to 72 µM (≈ 34.6 µg/mL). For the same molecule, in experiment [5], the inhibition was > 90%.
The corresponding values for `CC(=O)N(CCC(c1ccc(Cl)c(Cl)c1)P(=O)(O)O)OCc1ccc(C(C)C)cc1` (centres undefined) are 4.16, 4.58, 80.9%, 12.3 µM (≈ 5.83 µg/mL) and > 90%.
In the case of `CC(=O)N(CCC(c1ccc(Cl)c(Cl)c1)P(=O)(OCOC(=O)C(C)(C)C)OCOC(=O)C(C)(C)C)OC(C)c1ccccc1` (centres undefined), the pIC50 in the experiment with Plasmodium falciparum is 5.28. Also, the MIC in experiment [3] came out at 3.9 µM (≈ 2.63 µg/mL).
On to `CC(=O)N(CCC(c1ccc(Cl)c(Cl)c1)P(=O)(O)O)OCc1ccc(-c2ccc(C(C)C)cc2)cc1` (centres undefined), for which the values for the Activity in experiment [1] and in experiment [2] were 56.1% and 63.2%, respectively. For the same molecule, the pIC50 in the experiment on Plasmodium falciparum was 4.42. The MIC in experiment [3] was 45 µM (≈ 24.8 µg/mL).
As for `CC(=O)N(CCC(c1ccc(Cl)c(Cl)c1)P(=O)(O)O)OCCCCc1ccccc1` (centres undefined), the Activity in experiment [1] is 25.6%; in experiment [2], 99.1%. For the same molecule, the pIC50 with Plasmodium falciparum is 4.20. Moreover, the MIC in experiment [3] is 3.1 µM (≈ 1.47 µg/mL).
Turning to `CC(=O)N(O)CCC(c1ccc(Cl)c(Cl)c1)P(=O)(O)O` (centres undefined), the pIC50 in the experiment with Plasmodium falciparum was 4.73; in experiment [4], 4.87. For the same molecule, the Activity in experiment [2] was determined as 15.7%. Also, in experiment [3], the MIC was > 266 µM. In experiment [5], the inhibition was > 90%.
For the molecule `CC(=O)N(CCC(c1ccc(Cl)c(Cl)c1)P(=O)(OCOC(=O)C(C)(C)C)OCOC(=O)C(C)(C)C)OCc1ccccc1` (centres undefined), the pIC50 with Plasmodium falciparum was 4.38. Also, in experiment [3], the MIC came to 9.5 µM (≈ 6.28 µg/mL).
The corresponding values for `CC(=O)N(CCC(c1ccc(Cl)c(Cl)c1)P(=O)(OCOC(=O)C(C)(C)C)OCOC(=O)C(C)(C)C)OC(C)c1ccc(C(F)(F)F)cc1` (centres undefined) are 4.62 and > 134 µM.
Consider `CC(=O)N(CCC(c1ccc(Cl)c(Cl)c1)P(=O)(O)O)OC(C)c1ccccc1` (centres undefined), for which the pIC50 with Plasmodium falciparum was 5.44; in experiment [4], 4.77. In addition, the Activity in experiment [2] turned out to be 64.6%. In experiment [3], the MIC was > 208 µM. Also, in experiment [5], the inhibition was > 90%.

Source of the values: ChEMBL document CHEMBL5576114, “Inhibition of DXR in the MEP pathway with lipophilic N-alkoxyaryl FR900098 analogs” (RSC Med Chem, 2024).
